Shown are actives, neighbours in structure and some others; about 6.8% of the full set was active somewhere.
HSF1 activator: increases HSF-1 driven luciferase reporter signal | NIH3T3-HGL HSF-1 luciferase reporter, MG132, 8 h; 100% = twice DMSO control signal | activation, % at 9 µM | actives 1.7% (n = 300,000);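 active = mean replicate activation of at least 50% with a set share of replicates each reaching 50%; inconclusive = only one of those two conditions met; inactive = mean below 50% and too few replicates reaching it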;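 also: 0% = median of the neutral control wells and 100% = twice that signal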
PHOSPHO1 block: blocks human PHOSPHO1 phosphatase activity. recombinant PHOSPHO1, absorbance phosphatase assay. inhibition, % at 13.3 µM. actives 1.1% (n = 290,000); in the data active = inhibition above about 60%
Target sequence (Q8TCT1 whole entry, looked up): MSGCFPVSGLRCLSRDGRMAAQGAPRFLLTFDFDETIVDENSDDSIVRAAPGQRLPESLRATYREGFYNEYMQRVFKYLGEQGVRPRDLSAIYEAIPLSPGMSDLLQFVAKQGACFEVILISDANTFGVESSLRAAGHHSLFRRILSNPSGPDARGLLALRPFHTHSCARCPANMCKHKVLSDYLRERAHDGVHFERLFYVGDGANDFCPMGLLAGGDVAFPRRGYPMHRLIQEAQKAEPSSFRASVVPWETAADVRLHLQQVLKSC
core dimer inh: HCV core protein dimerization inhibition | TR-FRET GST/Flag-core106 dimerization, 1536-well | inhibition, % at 5 µM | actives 0.33% (n = 300,000) | AID 1899;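 active = inhibition above the mean of all tested compounds plus 3 SD, set per screening campaign, cut at about 45% in these data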
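Assay system: tagged HCV core106 pair (GST and Flag); medium: KF-containing HEPES buffer, pH 7.45, DTT, CHAPS, BSA; also added: Eu donor and XL665 acceptor anti-tag antibodies; dosing: 5 µM single dose; timing: compound-protein-antibody incubation 4 h at 22.5 °C; signal: TR-FRET 671 and 617 nm emission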
HSF1 inhib: HSF1 inhibition. NIH3T3-HGL HSE-luciferase, MG132-induced, luminescence 8 h; hits give low values. activity change, negative = inhibition, % at 7.5 µM (by protocol). actives 0.77% (n = 300,000). AID 2098;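 active = more than half of replicate wells show activity change below -50%, luminescence cut by over half; inconclusive = some wells, but at most half, below -50%; inactive = no replicate well below -50%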;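 also: luciferase reports HSF-1 transcriptional activity via heat shock element; 0% = median of DMSO wells and -100% = zero luminescence signal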
ALR inh: inhibitors of human sulfhydryl oxidase ALR. P55789. AID 485317. actives 3.8% (n = 290,000). purified ALR, DTT oxidation, H2O2 HRP-luminol luminescence. inhibition, % (no concentration beside the values);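 active = mean replicate inhibition above about 79%, with every replicate also reaching it, limit read from the data; inconclusive = only one of the two criteria met; inactive = mean below limit and not every replicate reaching it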
Target sequence (P55789 whole entry, looked up): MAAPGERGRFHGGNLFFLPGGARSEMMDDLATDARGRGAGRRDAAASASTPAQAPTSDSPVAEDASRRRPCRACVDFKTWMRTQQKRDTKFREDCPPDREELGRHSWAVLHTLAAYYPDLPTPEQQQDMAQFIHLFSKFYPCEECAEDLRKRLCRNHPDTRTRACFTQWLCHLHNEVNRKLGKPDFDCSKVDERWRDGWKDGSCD
AI-2 QS mod: modulates the Vibrio harveyi AI-2 quorum sensing system | Vibrio harveyi JMH597 AI-2 luminescence/OD600 ratio, 9 h; hits give low values; strain lacks LuxN and CqsS sensors; 0 = neutral-control median | actives 0.4% (n = 300,000) | activity change, % at 7.5 µM; in the data active = activity change below about -75%, passing the limit was not always enough; inconclusive = no clear call, values can overlap the other calls;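 also: luminescence divided by OD600 gain over 9 h not by final OD600 alone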
The depositor's hits bear a star; ? = inconclusive; · = no result shown.

SMILES	HSF1 activator	PHOSPHO1 block	core dimer inh	HSF1 inhib	ALR inh	AI-2 QS mod
COc1cc(CNc2ncc(-c3ccc(Cl)cc3)n2C)cc(OC)c1OC	8	36	-13	9	95*	10
CCOC(=O)C(C)S(=O)(=O)c1ccc(C(F)(F)F)cn1 (configuration not stated)	7	4	1	-7	-3	24
O=C(CCNS(=O)(=O)c1cccc2nsnc12)NCc1cccs1	-83	-6	-3	-80*	-4	-24
CCOc1ccc(S(=O)(=O)N2CCN(C(=O)c3cc4c(s3)CCCC4)CC2)cc1	24	-4	19	4	-3	35
Cc1ccc(/C=C/C(=O)c2ccccc(=O)c2O)cc1C	76*	0	11	43	96*	3
O=C(NC1CCCCCC1)c1ccc[nH]c1=S	10	-26	-2	0	92*	7
O=C(C1CCN(S(=O)(=O)c2ccccc2)CC1)N1CCN(c2ccccc2F)CC1	·	·	·	·	-4	·
COc1ccc(C(=O)Nc2ccc3c(c2)nc2n3CCSC2)cc1	23	32	-2	8	99*	12
Cc1ccc2c(c1)N(C(=O)CCC(=O)Nc1ccccc1Cl)CC(C)O2 (configuration not stated)	-1	7	-3	-5	-4	17
Cc1ccc(C)c(S(=O)(=O)N2CCCCC2CCNC(=O)C(=O)NCCc2ccco2)c1 (configuration not stated)	54*	·	5	20	-17	18
O=C(CSc1c2c(nc3ccc(Cl)cc13)CCCC2)NCCCN1CCOCC1	68*	-14	1	41	98*	11
COc1ccc(C2c3[nH]c4ccccc4c3C[C@H]3C(=O)N(CCCO)CC(=O)N23)cc1OC (some centres not stated)	12	24	5	-8	-10	6
COc1ccc(NC2CCCN(C(=O)COc3ccc(Cl)cc3C)C2)cc1OC (configuration not stated)	3	37	-1	1	96*	7
Cc1ccc(-c2nn(CCC(=O)O)cc2/C=C\C(=O)c2ccc(Br)cc2)cc1	10	29	10	17	97*	17
CCCCC(=O)Nc1cc(C)c(NC(=O)c2ccco2)cn1	-3	-6	-4	-1	1	9
Cc1cccc(-c2nc(CS(=O)CC(=O)N3CCCCC3)c(C)o2)c1 (configuration not stated)	-11	19	-3	-5	100*	23
COc1ccc(/C=N/NC(=O)CCc2c(C)n[nH]c2C)cc1OC	-6	-14	-3	3	7	19
Cn1ccnc1Sc1cc(NCCCO)c([N+](=O)[O-])c2nonc12	-96	28	5	-95*	65	1
C/C=C\C(=O)Nc1cccc(C2=NOC3(C2)C[C@@H](C(N)=O)N(C(=O)CC(c2ccccc2)c2ccccc2)C3)c1 (some centres not stated)	16	18	16	3	0	-7
CCOc1ccccc1NC(=O)c1nc(S(=O)(=O)Cc2ccccc2)ncc1Cl	-83	44	11	-83*	96*	11
COc1cccc(NC(=O)CSc2nc3n[nH]c(C)c3c(=N)n2-c2cccc(OC)c2)c1	18	22	4	7	-16	13
COc1ccc(/C=N/NC(=O)CSCc2ccc([N+](=O)[O-])cc2)cc1OC	·	-15	5	·	16	14
CCOC(=O)c1[nH]c2ccc(OC)cc2c1NC(=O)c1nonc1C	1	-10	2	-2	-17	13
CCOC(=O)c1c(CSc2ccsc2)n(C)c2cc(Br)c(O)c(CN(C)C)c12	-1	20	-7	7	97*	17
O=C1N(c2ccccc2C(F)(F)F)O[C@]1(c1ccccc1)C1CCCC1	·	·	·	·	-1	·
SMILES	HSF1 activator	PHOSPHO1 block	core dimer inh	HSF1 inhib	ALR inh	AI-2 QS mod
CCN(CC)c1ccc(NC(=O)C2CC3CCC2C3)cc1 (configuration not stated)	0	34	-13	9	99*	-18
CCc1ccc(OCC(=O)NNC(=S)NC(=O)C2CCCCC2)c(Br)c1	-23	14	8	2	3	101
COc1ccc(NC(=O)c2cc3ccc4c5ccccc5[nH]c4c3cc2O)cc1	-8	-10	24	-10	5	3
Cc1cc(C)c(NC(=O)CSc2nc3c(c(=O)n2C)SC(C)C3)c(C)c1 (configuration not stated)	9	26	-5	2	-9	25
COc1ccc(N(C(=O)c2cc3ccccc3oc2=O)C2C=CS(=O)(=O)C2)cc1 (configuration not stated)	2	61*	-2	1	-7	2
O=c1c(Cl)c(Cl)cnn1Cc1ccc(F)cc1	29	35	-63	24	15	10
Cc1noc(NS(=O)(=O)c2ccc(NC(=O)CSc3nc4c(cc3C#N)CCCC4)cc2)c1C	-1	-2	3	-1	95*	22
O=C(Cn1nnc2ccccc21)c1ccc(Br)cc1	11	27	-3	14	-3	35
CCN(CC)CC(=O)NCc1cc(-c2ccc(OC)cc2)no1	-32	-135	-6	-13	·	8
COc1ccccc1-c1sc2cc3c(cc2c1C#Cc1cncn1C)OCO3	·	·	·	·	-1	·
CCC(=O)N1C(C(=O)O)CSC1c1ccc(OC)cc1 (configuration not stated)	-10	13	-1	-5	-4	10
COc1ccc(-c2[nH]c(-c3ccc(C)cc3)nc2SCC(=O)Nc2nccs2)cc1	9	-20	-11	0	94*	28
Cc1ccc(C)c(N2CCN(C(=O)C3CCCN(S(=O)(=O)c4cnc[nH]4)C3)CC2)c1 (configuration not stated)	0	-15	-2	-1	97*	34
CCN(CC)CCCNc1nc(SC)nc2sc3c(c12)CCN(C)C3	-4	23	-2	-5	-3	-9
O=C(COc1ccccc1)Nc1cccc(-c2nnc(-c3ccccc3)o2)c1	36	-22	11	19	-1	23
O=C(CCCn1cnc([N+](=O)[O-])n1)Nc1cccc(O)c1	-4	48	5	-2	1	29
Oc1cccc(Nc2ccccc2)c1	·	·	·	·	99*	·
O=C(Nc1ccc2c(c1)nc1n2CCSC1)c1ccccc1	29	24	1	10	99*	19
Cc1ccc(S(=O)(=O)NC(=O)NC(C)c2ccc(F)cc2)cc1 (configuration not stated)	-2	39	-8	-6	-4	34
Cc1ccc(NC2CCCN(C(=O)c3ccc4nccnc4c3)C2)cc1C (configuration not stated)	-5	-1	·	-5	98*	18
NS(=O)(=O)c1ccc(CCNC(=O)CN2CCN(c3ccccc3O)CC2)cc1	23	4	2	3	99*	5
Cc1ccc(-c2n[nH]c(=S)n2Cc2ccccc2)cc1	-5	100*	-3	4	55	3
COC(=O)C1C2C=CC3(CN(C(C)c4ccc(OC)cc4)C(=O)C13)O2 (configuration not stated)	-14	41	-4	1	-1	-7
Cc1cc(OCC(=O)Nc2cnn(CCCC(=O)O)c2)ccc1Cl	5	48	-20	4	-23	12
O=C(O)/C=C/C(=O)c1c(-c2ccccc2)[nH]c2ccccc12	13	-40	24	11	98*	11
CC1(c2ccc(OC(F)F)cc2)NC(=O)N(CC(=O)Nc2ccc(F)cc2)C1=O (configuration not stated)	-5	15	-1	7	-2	-94*
O=C(Nc1ccccc1)Nc1ccc(Cl)c([N+](=O)[O-])c1	7	18	9	-4	·	-102*
